Experiments:
Rattus norvegicus [1] = experiment: Effect on DOPAC metabolism was determined by measuring concentration of DOPAC at a time interval of 0 minutes after ip administration of 100 umol/kg of compound; assay type: functional, organism-based
Rattus norvegicus [2] = experiment: Effect on DOPAC metabolism was determined by measuring concentration of DOPAC at a time interval of 45 minutes after ip administration of 100 umol/kg of compound; assay type: functional, organism-based
Method in brief: (§1)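 Female rats (180-200 g) given 100 μmol/kg ip in saline with 0.1% sodium metabisulfite, killed at 15 or 45 min. Striatum frozen on dry ice and kept at -80 °C. DA, DOPAC and HVA isolated on Sephadex G-10, then measured by reversed-phase C18 HPLC with amperometric detection. Control cerebellum used as blank. Not corrected for recovery (86-89%). Mean ± SEM.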

Rattus norvegicus [3] = experiment: Effect on DA metabolism was determined by measuring concentration of DA at a time interval of 0 minutes after ip administration of 100 umol/kg of compound; assay type: functional, organism-based
Rattus norvegicus [4] = species: Rattus norvegicus; experiment: Binding affinity to rat corpus striatum was determined using [3H]NPA as radioligand; assay type: functional
Method in brief: (§2)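 Male rat (200-225 g) striatal homogenate, 2.5 mg wet weight per tube, in 15 mM Tris-HCl pH 7.5 with 1 mM EDTA and 0.01% ascorbic acid. [3H]NPA 0.50 nM final, 25 °C for 20 min. Nonspecific binding with 1 μM d-butaclamol. Displacer tested over 10⁻¹¹–10⁻⁵ M in triplicate. IC50 = 50% reduction of specific binding, mean ± SEM of three experiments.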

Rattus norvegicus [5] = experiment: Effect on HVA metabolism was determined by measuring concentration of HVA at a time interval of 45 minutes after ip administration of 100 umol/kg of compound; assay type: functional, organism-based; method in brief: as §1
Rattus norvegicus [6] = experiment: Effect on HVA metabolism was determined by measuring concentration of HVA at a time interval of 15 minutes after ip administration of 100 umol/kg of compound; assay type: functional, organism-based; method in brief: as §1
Rattus norvegicus [7] = species: Rattus norvegicus; experiment: Concentration required to reduce the specific binding of [3H]NPA by 50% to rat corpus striatum; assay type: functional, organism-based; method in brief: as §2
Rattus norvegicus [8] = experiment: Effect on 6,7-dihydroxy-3-chromanamine metabolism was determined by measuring concentration of 6,7-dihydroxy-3-chromanamine at a time interval of 45 min after ip administration of 100 umol/kg of compound; assay type: functional, organism-based
Method in brief: (§3)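 Female rats (180-200 g) given 100 μmol/kg ip in saline with 0.1% sodium metabisulfite. Killed at 15 or 45 min; striatum dissected, frozen on dry ice and kept at -80 °C. Drug level measured by HPLC with electrochemical detection, mobile phase 0.1 M phosphate-acetate pH 4.5, against a standard. Corrected for 78.8% recovery from spiked brain. Mean ± SEM, n = 8.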

Rattus norvegicus [9] = experiment: Effect on DOPAC metabolism was determined by measuring concentration of DOPAC at a time interval of 15 minutes after ip administration of 100 umol/kg of compound; assay type: functional, organism-based; method in brief: as §1
[10] = Partition coefficient (logP); assay type: physicochemical; settings: octanol/water
Method in brief: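 Log P measured in octanol-phosphate buffer at pH 7.4. Phases analysed by the same HPLC-electrochemical method. Mean ± SD, n = 6.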

Rattus norvegicus [11] = experiment: Effect on 6,7-dihydroxy-3-chromanamine metabolism was determined by measuring concentration of 6,7-dihydroxy-3-chromanamine at a time interval of 15 min after ip administration of 100 umol/kg of compound; assay type: functional, organism-based; method in brief: as §3
Rattus norvegicus [12] = experiment: Effect on DA metabolism was determined by measuring concentration of DA at a time interval of 45 min after ip administration of 100 umol/kg of compound; assay type: functional, organism-based; method in brief: as §1
Rattus norvegicus [13] = experiment: Effect on DA metabolism was determined by measuring concentration of DA at a time interval of 15 minutes after ip administration of 100 umol/kg of compound; assay type: functional, organism-based; method in brief: as §1
Rattus norvegicus [14] = experiment: Effect on HVA metabolism was determined by measuring concentration of HVA at a time interval of 0 minutes after ip administration of 100 umol/kg of compound; assay type: functional, organism-based

Row | Structure (SMILES) | Concentration (Rattus norvegicus [1]) [µg/g] | Concentration (Rattus norvegicus [2]) [µg/g] | Concentration (Rattus norvegicus [3]) [µg/g] | Ki (Rattus norvegicus [4]) [µM] | Concentration (Rattus norvegicus [5]) [µg/g] | Concentration (Rattus norvegicus [6]) [µg/g] | IC50 (Rattus norvegicus [7]) [µM] | Concentration (Rattus norvegicus [8]) [nM/g] | Concentration (Rattus norvegicus [9]) [µg/g] | logP [10] | Concentration (Rattus norvegicus [11]) [nM/g] | Concentration (Rattus norvegicus [12]) [µg/g] | Concentration (Rattus norvegicus [13]) [µg/g] | Concentration (Rattus norvegicus [14]) [µg/g]
1 | NC1COc2cc(O)c(O)cc2C1 (centres undefined) | 1.05 | 1.02 | 9.87 | 0.144 | 1.02 | 0.83 | 0.259 | 0.2 | 0.97 | 1.39 | 0.34 | 10.8 | 10.5 | 0.91
2 | CN1CCc2cccc3c2[C@H]1Cc1ccc(O)c(O)c1-3 [APOMORPHINE] |  |  |  | 0.0105 |  |  | 0.0226 |  |  |  |  |  |  | 
3 | NC1CCc2cc(O)c(O)cc2C1 (centres undefined) |  |  |  | 0.012 |  |  | 0.0245 |  |  | 1.88 |  |  |  | 

Source: ChEMBL document CHEMBL1122617, “6,7-Dihydroxy-3-chromanamine: synthesis and pharmacological activity of an oxygen isostere of the dopamine agonist 6,7-dihydroxy-2-aminotetralin” (J Med Chem, 1984)
